We go through ten compounds from PMC3448962 (Biochemical pharmacology, 2012).

Like-named read-outs stand apart in the source and are kept apart here. Where a SMILES comes first, the peptide text is derived from it. Bridges are numbered along the chain shown (N, C = ends). [ ]: non-standard residue; d: D form. The star is where a group is joined. X1 = CC[C@H](C)CCCCC(=O)*; Dab = NCC[C@H](N)C(=O)O Where only a bound is given, the exact number is not on record here.

For data set [1], the system named is human AGP. As to the kind of experiment: Fluorometric assay: direct titration of fluorescent probe into AGP. The note with it: for binding to AGP by direct fluorometric titration: emission did not plateau where seen, no Kd derived.
Data set [2] relates to human AGP. Briefly: in vitro. Conditions: pH 7.4, Ki.
Data set [3] has as its system human AGP. As to the kind of experiment: Fluorometric probe displacement assay. Conditions: for displacement of BODIPY-PL2 from AGP: probe BODIPY-PL2.
The conditions of data set [4]: human plasma; equilibrium dialysis; cited from earlier work. For orientation: In equilibrium dialysis only unbound substance equilibrates across the membrane.
The conditions of data set [5]: cited from earlier work.
For data set [6] the following is noted: rats; cited from earlier work.
The subject of data set [7] is human α-1-acid glycoprotein (AGP). Briefly: Fluorometric probe displacement assay. Conditions: human.
Data set [8] relates to human AGP. As to the kind of experiment: in vitro. Conditions: pH 7.4.
Data set [9] concerns human AGP. As to the kind of experiment: Surface plasmon resonance. The class given is binding. Conditions: for SPR binding response at single concentrations: 100 μM and 300 μM of each compound. The method in brief:
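AGP was thiol-coupled (PDEA/EDC, MES pH 5.0) to a CM5 chip at 5000 RU, with PBS pH 7.4 running buffer at 25 °C. Compound series were 3-fold dilutions from 3 mM, plus single 100 and 300 μM injections, at 50 μL/min: 30 s association, 60 s dissociation. Response was read 10 s before association ended, reference-subtracted and MW-normalised. Glycine pH 1.7 regenerated the chip; chlorpromazine served as surface control. Runs were done ≥3 times.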
(Surface plasmon resonance follows binding to a sensor surface in real time, without labels.)

Data set [10] concerns human AGP. Briefly: Isothermal titration calorimetry. The note with it: for Kd: 25 °C. Format: binding. The method in brief:
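Human AGP (63 μM) in 20 mM HEPES pH 7.0, degassed, was titrated with 80 × 3-μL injections of 10–13 mM test compound at 240-s intervals, stirred at 307 rpm. Runs were at 37 °C, with one compound also at 15, 20, 25 and 30 °C. Delipidation was on lipidex 1000 in 20 mM HEPES pH 7.4 at 37 °C. Heat of dilution was subtracted, and n and ΔH came from a one-set-of-sites fit.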

The conditions of data set [11]: cited from earlier work. This is another data set of the same source.

In the case of “2-(4,4-difluoro-5-methyl-4-bora-3a,4a-diaza-s-indacene-3-dodecanoyl)-1-hexadecanoyl-sn-glycero-3-phosphocholine [BODIPY-PL2]”, the “binding to AGP by direct fluorometric titration” value (“binding to AGP” below) in data set [1] is recorded as “apparent weak affinity”.

Usually Kd stands for the concentration at which binding is half-saturated. Turning to `O=S(=O)(O)c1cccc2cccc(Nc3ccccc3)c12` [ANS, 1-anilino-8-naphthalene sulfonic acid], in [1] (human, pH 7.4), the affinity, expressed as Kd at 2 min, was 0.87 ± 0.07 µM.

For `CCCCCCCCCCCCCCCC(=O)OC[C@H](COP(=O)(O)OCCNC(=O)CCc1ccc2n1[B-](F)(F)[N+]1=C(C)C=C(C)C1=C2)OC(=O)CCCCCCCCCCCCCCC.CCN(CC)CC` [BODIPY-PL1, N-(4,4-difluoro-5,7-dimethyl-4-bora-3a,4a-diaza-s-indacene-3-propionyl)-1,2-dihexa-decanoyl-sn-glycero-3-phosphoethanolamine, triethylammonium salt], the “binding to AGP” value in [1] is “no fluorescence emission observed”.

As a reminder, the Ki is a measure of affinity in units of concentration, obtained from inhibition or displacement. With `CN(C)CCCN1c2ccccc2Sc2ccc(Cl)cc21` [Chlorpromazine], the Ki at 2 min stood at 0.14 ± 0.01 µM in data set [2] (displacement of ANS), 2.8 ± 0.2 µM in data set [2] (displacement of AO) and 0.67 ± 0.05 µM in data set [2] (displacement of NR). The “displacement of BODIPY-PL2 from AGP” value in data set [3] is on record as “able to compete with BODIPY-PL2”.

As for `CC[C@H](C)CCCCC(=O)N[C@@H](CCN)C(=O)N[C@H](C(=O)N[C@@H](CCN)C(=O)N[C@H]1CCNC(=O)[C@H]([C@@H](C)O)NC(=O)[C@H](CCN)NC(=O)[C@H](CCN)NC(=O)[C@H](CC(C)C)NC(=O)[C@@H](CC(C)C)NC(=O)[C@H](CCN)NC1=O)[C@@H](C)O` [Colistin, colistin] (X1-[Dab]T[Dab][Dab][Dab][dL]L[Dab][Dab]T; lactam 4-C (inferred); N-terminus assumed), in data set [4], the bound to plasma result is “over 50%”. Besides, the “level of plasma protein binding in neutropenic infected mice compared to healthy mice” value in data set [5] is given as “greater”. Further, the plasma protein binding in data set [6] was 55–57%. Also, the Ki in [7] (Ki values (text summary over probes), titration of probe-AGP solutions) is more than 200 µM; in data set [7] (Ki, displacement of ANS, probe ANS, 20°C, mean ± SE, n = 3 unless otherwise indicated, ND = not detected) it was 351 ± 188 µM. Further, in data set [3], the “displacement of BODIPY-PL2 from AGP” value is “unable to produce any discernible displacement”.

In the case of `CCN(CC)c1ccc2nc3c4ccccc4c(=O)cc-3oc2c1` [NR, Nile Red], in [8], the affinity, expressed as Kd at 2 min, was 0.91 ± 0.2 µM.

For Colistin nona-peptide [colistin NP], the “SPR binding response at single concentrations” value (“SPR binding response” below) in data set [9] is reported as “very poor responses”. Moreover, in data set [10], the “binding affinity for AGP by ITC” value is reported as “no detectable binding affinity”.

Polymyxin B [PmB]: the bound to plasma result in data set [4] was “over 50%”. The “SPR binding response” value in [9] is “highest response”. Moreover, the Kd was determined as 210 µM in [10] (read-out: Kd, delipidated AGP, delipidated sample) and 103 µM in [10] (read-out: Kd, non-delipidated AGP, non-delipidated sample). Also, in [11] (critically ill septic patients), the “plasma protein binding, critically ill septic patients” value is recorded as “more than 90%”. The “plasma protein binding, healthy subjects” value in data set [11] (healthy subjects) is given as “around 56%”. Besides, in data set [3], the “displacement of BODIPY-PL2 from AGP” value was “unable to produce any discernible displacement”. For the same compound, the Ki was more than 200 µM in [3] (read-out: Ki values (text summary over probes), titration of probe-AGP solutions) and 225 ± 49 µM in data set [3] (read-out: Ki, displacement of ANS, probe ANS, 20°C, mean ± SE, n = 3 unless otherwise indicated, ND = not detected).

Regarding “[Dansyl-Lys]^1 polymyxin B3 [[Dansyl-Lys^1]PmB3]”, the “binding to AGP” value in data set [1] was “weak AGP affinity”.

As for colistin methanesulfonate [CMS], the “SPR binding response” value in data set [9] is listed as “very poor responses”. For the same compound, in data set [9] (concentration series 3 mM to 1.3 μM), the “concentration dependence of SPR binding” value is listed as “not concentration dependent”. Further, in [10], the “binding affinity for AGP by ITC” value is recorded as “no detectable binding affinity”. The “ability to displace the probes” value in data set [3] (ANS, Auramine O, Nile Red) was “no ability to displace any of the probes”.
